Reference: ChEMBL document CHEMBL1275561, “In vitro activities of doripenem, a new broad-spectrum carbapenem, against recently collected clinical anaerobic isolates, with emphasis on the Bacteroides fragilis group” (2008)

Columns and labels:
Format in all cases: functional
[1] = system: Bacteroides thetaiotaomicron; test: Antimicrobial activity against Bacteroides thetaiotaomicron assessed as resistant isolates by agar dilution method
Summary of the method: (§1)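 CLSI agar dilution on enriched brucella agar (5% lysed defibrinated sheep blood, 1 μg/ml vitamin K1), plates made on test day. Log-phase inocula adjusted to 0.5 McFarland; about 10^5 CFU/spot by Steers replicator. Incubated anaerobically at 37°C for 48 h. MIC was the lowest concentration giving a marked change in growth versus the drug-free control plate. Resistance rates used CLSI anaerobe breakpoints. Controls were B. fragilis ATCC 25285 and B. thetaiotaomicron ATCC 29741.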

[2] = system: Phocaeicola vulgatus; test: Antimicrobial activity against Bacteroides vulgatus assessed as resistant isolates by agar dilution method; summary of the method: as §1
[3] = system: Parvimonas micra; test: Antimicrobial activity against Micromonas micros by agar dilution method
Summary of the method: (§2)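 Gram-positive anaerobes were tested by CLSI agar dilution on brucella agar enriched with 5% lysed defibrinated sheep blood and 1 μg/ml vitamin K1. Inoculum was log-phase growth at 0.5 McFarland, about 10^5 CFU/spot by replicator. Incubation was anaerobic, 37°C, 48 h. MIC was the lowest concentration with a marked growth change versus the drug-free plate. Eubacterium lentum ATCC 43055 was the control, and tests were repeated if it fell outside the CLSI range.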

[4] = system: Anaerococcus prevotii; test: Antimicrobial activity against Anaerococcus prevotii by agar dilution method; summary of the method: as §2
[5] = system: Bacteroides nordii; test: Antimicrobial activity against Bacteroides nordii assessed as resistant isolates by agar dilution method; summary of the method: as §1
[6] = system: Propionibacterium; test: Antimicrobial activity against Propionibacterium sp. assessed as resistant isolates by agar dilution method
Summary of the method: (§3)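 Agar dilution following CLSI on brucella agar with 5% lysed defibrinated sheep blood and 1 μg/ml vitamin K1, plates made on test day. Log-phase cells at 0.5 McFarland, about 10^5 CFU/spot by Steers replicator, 48 h anaerobic at 37°C. MIC read as the lowest concentration causing a marked growth change versus control. Resistance counted by CLSI anaerobe breakpoints. Eubacterium lentum ATCC 43055 served as control.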

[7] = system: Clostridium subterminale; test: Antimicrobial activity against Clostridium subterminale by agar dilution method
[8] = system: Bacteroides uniformis; test: Antimicrobial activity against Bacteroides uniformis by agar dilution method
Summary of the method: (§4)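 CLSI agar dilution on enriched brucella agar (5% lysed defibrinated sheep blood, 1 μg/ml vitamin K1), with drug plates made on the test day. Log-phase cells were adjusted to 0.5 McFarland, and about 10^5 CFU/spot was delivered by Steers replicator. Plates were incubated anaerobically at 37°C for 48 h. MIC was the lowest concentration giving a marked growth change versus the control plate. Controls were B. fragilis ATCC 25285 and B. thetaiotaomicron ATCC 29741.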

[9] = system: Peptoniphilus asaccharolyticus; test: Antimicrobial activity against Peptoniphilus asaccharolyticus assessed as resistant isolates by agar dilution method; details: pooled result: one value given for 4 cell lines, strains, targets or settings; summary of the method: as §3
[10] = system: Bacteroides thetaiotaomicron; test: Antimicrobial activity against Bacteroides thetaiotaomicron by agar dilution method; summary of the method: as §4
[11] = system: Bacteroides uniformis; test: Antimicrobial activity against Bacteroides uniformis assessed as resistant isolates by agar dilution method; summary of the method: as §1
[12] = system: Propionibacterium; test: Antimicrobial activity against Propionibacterium sp. by agar dilution method
Summary of the method: (§5)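 Log-phase isolates were adjusted to 0.5 McFarland, and about 10^5 CFU/spot was delivered by Steers replicator. Plates were incubated anaerobically at 37°C for 48 h. MIC was the lowest concentration giving a marked growth change versus the control plate. Eubacterium lentum ATCC 43055 was the QC strain, with repeats when out of range.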

[13] = system: [Clostridium] innocuum; test: Antimicrobial activity against Clostridium innocuum by agar dilution method
[14] = system: Finegoldia magna; test: Antimicrobial activity against Finegoldia magna by agar dilution method; summary of the method: as §2
[15] = system: Clostridioides difficile; test: Antimicrobial activity against Clostridium difficile by agar dilution method
[16] = system: Bacteroides nordii; test: Antimicrobial activity against Bacteroides nordii by agar dilution method; summary of the method: as §4
[17] = system: Bacteroides eggerthii; test: Antimicrobial activity against Bacteroides eggerthii assessed as resistant isolates by agar dilution method; summary of the method: as §1
[18] = system: Peptostreptococcus sp.; test: Antimicrobial activity against Peptostreptococcus sp. by agar dilution method; summary of the method: as §5
[19] = system: Bacteroides caccae; test: Antimicrobial activity against Bacteroides caccae by agar dilution method; summary of the method: as §4
[20] = system: Parabacteroides distasonis; test: Antimicrobial activity against Bacteroides distasonis by agar dilution method; summary of the method: as §4
[21] = system: Phocaeicola vulgatus; test: Antimicrobial activity against Bacteroides vulgatus by agar dilution method; summary of the method: as §4
[22] = system: Parabacteroides merdae; test: Antimicrobial activity against Bacteroides merdae assessed as resistant isolates by agar dilution method; summary of the method: as §1
[23] = system: Cutibacterium acnes; test: Antimicrobial activity against Propionibacterium acnes assessed as resistant isolates by agar dilution method; summary of the method: as §3
[24] = system: Cutibacterium acnes; test: Antimicrobial activity against Propionibacterium acnes by agar dilution method; summary of the method: as §5
[25] = system: Peptoniphilus asaccharolyticus; test: Antimicrobial activity against Peptoniphilus asaccharolyticus by agar dilution method; summary of the method: as §2
[26] = system: Bacteroides fragilis; test: Antimicrobial activity against Bacteroides fragilis by agar dilution method; summary of the method: as §4
[27] = system: Parabacteroides distasonis; test: Antimicrobial activity against Bacteroides distasonis assessed as resistant isolates by agar dilution method; summary of the method: as §1
[28] = system: Finegoldia magna; test: Antimicrobial activity against Finegoldia magna assessed as resistant isolates by agar dilution method; summary of the method: as §3
[29] = system: Bacteroides ovatus; test: Antimicrobial activity against Bacteroides ovatus by agar dilution method; summary of the method: as §4
[30] = system: Parabacteroides merdae; test: Antimicrobial activity against Bacteroides merdae by agar dilution method; summary of the method: as §4
[31] = system: Bacteroides ovatus; test: Antimicrobial activity against Bacteroides ovatus assessed as resistant isolates by agar dilution method; summary of the method: as §1
[32] = system: Bacteroides eggerthii; test: Antimicrobial activity against Bacteroides eggerthii by agar dilution method; summary of the method: as §4
[33] = system: [Clostridium] innocuum; test: Antimicrobial activity against Clostridium innocuum assessed as resistant isolates by agar dilution method; details: pooled result: one value given for 4 cell lines, strains, targets or settings
[34] = system: Clostridium perfringens; test: Antimicrobial activity against Clostridium perfringens by agar dilution method
[35] = system: Clostridium tertium; test: Antimicrobial activity against Clostridium tertium by agar dilution method
[36] = system: Bacteroides caccae; test: Antimicrobial activity against Bacteroides caccae assessed as resistant isolates by agar dilution method; summary of the method: as §1
[37] = system: Clostridium paraputrificum; test: Antimicrobial activity against Clostridium paraputrificum by agar dilution method
[38] = system: Bacteroides fragilis; test: Antimicrobial activity against Bacteroides fragilis assessed as resistant isolates by agar dilution method; summary of the method: as §1

C[C@@H](O)[C@H]1C(=O)N2C(C(=O)O)=C(S[C@@H]3CN[C@H](CNS(N)(=O)=O)C3)[C@H](C)[C@H]12 [DORIPENEM]
0.06 µg/mL: MIC [3] | MIC50 [3] | MIC [4] | MIC50 [4] | MIC [12] | MIC50 [12] | MIC90 [12] | MIC [18] | MIC50 [18] | MIC [24] | MIC50 [24] | MIC90 [24] | MIC [25] | MIC50 [25] | MIC [34] | MIC50 [34]
1 µg/mL: MIC50 [7] | MIC90 [8] | MIC90 [10] | MIC50 [13] | MIC [15] | MIC90 [16] | MIC90 [26] | MIC90 [30] | MIC90 [32] | MIC50 [35] | MIC50 [37]
0.5 µg/mL: MIC90 [3] | MIC90 [4] | MIC50 [8] | MIC50 [10] | MIC50 [16] | MIC90 [18] | MIC50 [19] | MIC50 [20] | MIC50 [21] | MIC90 [25] | MIC50 [26] | MIC50 [29] | MIC50 [30] | MIC50 [32]
2 µg/mL: MIC90 [7] | MIC90 [13] | MIC90 [19] | MIC90 [20] | MIC90 [21] | MIC90 [29] | MIC90 [35] | MIC90 [37]
0%: Activity [1] | Activity [2] | Activity [5] | Activity [6] | Activity [9] | Activity [11] | Activity [17] | Activity [22] | Activity [23] | Activity [27] | Activity [28] | Activity [31] | Activity [33] | Activity [36]
1.5%: Activity [38]
0.125 µg/mL: MIC50 [14] | MIC90 [14] | MIC90 [34]

C[C@@H](O)[C@H]1C(=O)N2C(C(=O)O)=C(S[C@@H]3CN[C@H](C(=O)N(C)C)C3)[C@H](C)[C@H]12 [MEROPENEM]
0%: Activity [1] | Activity [2] | Activity [5] | Activity [6] | Activity [9] | Activity [11] | Activity [17] | Activity [22] | Activity [23] | Activity [27] | Activity [28] | Activity [31] | Activity [33] | Activity [36]
0.06 µg/mL: MIC [12] | MIC50 [12] | MIC [24] | MIC50 [24] | MIC90 [24] | MIC [34] | MIC50 [34]
1 µg/mL: MIC [15] | MIC90 [16] | MIC50 [20] | MIC90 [26] | MIC90 [30] | MIC90 [32]
0.125 µg/mL: MIC50 [3] | MIC50 [4] | MIC50 [14] | MIC90 [14] | MIC50 [18] | MIC50 [25] | MIC90 [34]
0.5 µg/mL: MIC90 [3] | MIC90 [4] | MIC90 [8] | MIC50 [10] | MIC90 [18] | MIC50 [21] | MIC90 [25] | MIC50 [29]
0.25 µg/mL: MIC50 [8] | MIC90 [12] | MIC50 [16] | MIC50 [19] | MIC50 [26] | MIC50 [30] | MIC50 [32]
1.5%: Activity [38]
2 µg/mL: MIC50 [7] | MIC90 [7] | MIC90 [10] | MIC50 [13] | MIC90 [13] | MIC90 [19] | MIC90 [20] | MIC90 [21] | MIC90 [29] | MIC50 [35] | MIC90 [35] | MIC50 [37] | MIC90 [37]
